Measured values: ChEMBL document CHEMBL4811300, “Design, synthesis, and biological evaluation of novel bifunctional thyrointegrin antagonists for neuroblastoma” (Bioorg Med Chem, 2021)

Legend:
SK-N-FI [1] = test: Antitumor activity against human SK-N-FI cells xenografted in Ncr nude mouse assessed as reduction of tumor weight at 3 mg/kg, sc dosed daily up to 20 days relative to control; assay type: functional; parameters: scale not given: the % may be the effect or the level left; details: time day <=20
Outline: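 SK-N-F1 xenografts: 2 million cells per implant, 4 mice per group, with treatment starting once tumors reached 500 mm³. Dosing was 3 mg/kg s.c. once daily for 20 days (the methods say 21) against PBS vehicle control. Animals were sacrificed at study end, and tumors were excised and weighed.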

SK-N-FI [2] = test: Antitumor activity against human SK-N-FI cells xenografted in Ncr nude mouse assessed as increase in necrotic cells in tumor at 3 mg/kg, sc dosed daily up to 20 days by H and E staining based light microscopic analysis relative to control; assay type: functional; details: time day <=20
Outline: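 SK-N-F1 cells (2 million per implant) were grown in mice (4 per group) until tumors reached 500 mm³. Mice were then dosed at 3 mg/kg s.c. once daily for 20 days against PBS vehicle; the methods section states 21 days. Harvested tumors were fixed in 10% formalin for at least 48 h, paraffin-embedded, sectioned and H&E stained. Necrosis, fibrosis and debris area was scored microscopically at 4X, 10X and 40X.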

[3] = Drug uptake in human SK-N-F1 cells at 10 uM measured upto 60 mins by LC-MS/MS analysis; assay type: ADME, cell-based; details: sk-n-fi, 1 h
Outline: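 SK-N-F1 cells (~1M) were exposed to compound at 10 uM per the figure legend; the methods text gives 1 µM. Incubation lasted 15, 30 and 60 min. Cells were washed with PBS, pelleted at 5,000g for 10 min, homogenized in acetonitrile and extracted. The residue was reconstituted in acetonitrile/water 80/20. Quantification was by LC-MS/MS (positive ESI MRM) against 1–1000 ng/mL standards.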

Drug uptake [3]	Structure (SMILES)	Activity (SK-N-FI [1]) [%]	Activity (SK-N-FI [2]) [%]
	N=C(N)NCc1ccc(OCCOCCOCCOCCOCCOCCOCCOCCN2CCN(CCCOc3c(I)cc(Oc4c(I)cc(CC(=O)O)cc4I)cc3I)CC2)cc1	90	98
Active	CC(C)(C)OC(=O)NCc1ccc(OCCOCCOCCOCCOCCOCCOCCn2cc(COc3c(I)cc(Oc4c(I)cc(CC(=O)O)cc4I)cc3I)nn2)cc1		
Active	N=C(N)NCc1cccc(I)c1 [IOBENGUANE]		
